Measured values published in ChEMBL document CHEMBL1137675, “Convenient one-pot synthesis of novel 2-substituted benzimidazoles, tetrahydrobenzimidazoles and imidazoles and evaluation of their in vitro antibacterial and antifungal activities” (2009).
Values after ≈ are worked out from the molar mass of the structure shown.

Tests used:
Bacillus subtilis [1] = assay: Antibacterial activity against Bacillus subtilis ATCC 6051 at 37 degC after 24 hrs by filter paper disk method; assay type: functional; conditions: for MIC: Bacillus subtilis, ATCC 6051, 24 h
Method in brief: (§1)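 Compounds were taken from a 1 mg/ml DMSO stock and serially diluted two-fold over a 300 to 18.75 range, then loaded onto sterile 8 mm paper discs. Bacteria were grown overnight in nutrient broth at 37 °C, pelleted, and resuspended in sterile NSS to 10⁵ cfu/ml. About 0.1 ml was spread on NA plates. Plates were incubated 24 h at 37 °C with a solvent control disc, and inhibition zone diameter was read in mm.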

Escherichia coli [2] = assay: Antibacterial activity against Escherichia coli K-12 at 30 ug/disk at 37 degC after 24 hrs by filter paper disk method; assay type: functional; conditions: K-12, 24 h, read-out: DIZ
Method in brief: (§2)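 Disc diffusion on nutrient agar. Inoculum was grown overnight in NA broth at 37 °C, centrifuged, and resuspended in sterile NSS to 10⁵ cfu/ml; about 0.1 ml was spread per plate. Sterile 8 mm discs carried compound, with a 1 mg/ml DMSO stock diluted two-fold from 300 to 18.75. Controls were a solvent disc and a chloramphenicol disc. After 24 h at 37 °C, inhibition-zone diameter was read in mm.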

Escherichia coli [3] = assay: Antibacterial activity against Escherichia coli K-12 at 37 degC after 24 hrs by filter paper disk method; assay type: functional; conditions: for MIC: Escherichia coli, K-12, 24 h; method in brief: as §1
Bacillus subtilis [4] = assay: Antibacterial activity against Bacillus subtilis ATCC 6051 at 30 ug/disk at 37 degC after 24 hrs by filter paper disk method; assay type: functional; conditions: ATCC 6051, 24 h, read-out: DIZ
Method in brief: (§3)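 Chloramphenicol was given as a reference antibiotic disc. Bacteria were grown overnight in nutrient broth at 37 °C and adjusted to 10⁵ cfu/ml in sterile NSS. About 0.1 ml was spread on NA plates next to 8 mm discs, including a solvent disc. Plates were incubated 24 h at 37 °C, and zones of inhibition were measured in mm.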

Staphylococcus aureus [5] = assay: Antibacterial activity against Staphylococcus aureus MSSA 22 at 37 degC after 24 hrs by filter paper disk method; assay type: functional; conditions: for MIC: Staphylococcus aureus, MSSA 22, 24 h; method in brief: as §1
Staphylococcus aureus [6] = assay: Antibacterial activity against Staphylococcus aureus MSSA 22 at 30 ug/disk at 37 degC after 24 hrs by filter paper disk method; assay type: functional; conditions: MSSA 22, 24 h, read-out: DIZ; method in brief: as §2
Salmonella typhimurium [7] = assay: Antibacterial activity against Salmonella Typhimurium MTCC 98 at 37 degC after 24 hrs by filter paper disk method; assay type: functional, Salmonella enterica subsp. enterica serovar Typhimurium; conditions: for MIC: Salmonella enterica, MTCC 98, 24 h; method in brief: as §1
Salmonella typhimurium [8] = assay: Antibacterial activity against Salmonella Typhimurium MTCC 98 at 30 ug/disk at 37 degC after 24 hrs by filter paper disk method; assay type: functional, Salmonella enterica subsp. enterica serovar Typhimurium; conditions: Salmonella enterica, MTCC 98, 24 h; read-out: DIZ; method in brief: as §3
Candida albicans [9] = assay: Antifungal activity against Candida albicans IOA-109 at 37 degC after 18 to 48 hrs; assay type: functional
Trichoderma viride [10] = assay: Antifungal activity against Trichoderma viride at 30 ug/disk at 28 degC after 72 hrs; assay type: functional, organism-based
Method in brief: (§4)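 Disc diffusion on SDA; cultures were kept at 28 °C. Spores from 7-day cultures were suspended in sterile normal saline ([…] NaCl as printed) and diluted to about 10⁵ cfu/ml; about 0.1 ml was spread per plate. 8 mm discs carried compound from a DMSO stock, alongside a solvent disc and a nystatin disc. After 72 h or more at 28 °C, inhibition-zone diameter was read in mm.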

Aspergillus niger [11] = assay: Antifungal activity against Aspergillus niger at 30 ug/disk at 28 degC after 72 hrs; assay type: functional, organism-based; method in brief: as §4
Helminthosporium [12] = assay: Antifungal activity against Helminthosporium oryzae 2537 ICAR at 28 degC after 72 hrs; assay type: functional
Method in brief: (§5)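 Filamentous fungi were kept on SDA at 28 °C. Spores from 7-day cultures were suspended in sterile normal saline to about 10⁵ cfu/ml, and about 0.1 ml was spread on SDA plates. Compounds were serially diluted two-fold in DMSO and impregnated on 8 mm discs, with a solvent control disc on each plate. Plates were held at 28 °C for 72 h or more, and inhibition zone diameter was read in mm.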

Aspergillus niger [13] = assay: Antifungal activity against Aspergillus niger at 28 degC after 72 hrs; assay type: functional; method in brief: as §5
Helminthosporium [14] = assay: Antifungal activity against Helminthosporium oryzae 2537 ICAR at 30 ug/disk at 28 degC after 72 hrs; assay type: functional, organism-based; method in brief: as §4
Candida albicans [15] = assay: Antifungal activity against Candida albicans IOA-109 at 30 ug/disk at 37 degC after 18 to 48 hrs; assay type: functional, organism-based
Method in brief: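 Disc diffusion on SDA. Inoculum was grown overnight in SD broth at 37 °C, centrifuged, and resuspended in sterile NSS to 10⁵ cfu/ml; about 0.1 ml was spread per plate. 8 mm discs carried compound from a DMSO stock, alongside a solvent disc and a nystatin disc. After 18–48 h at 37 °C, inhibition-zone diameter was read in mm.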

Penicillium sp. [16] = assay: Antifungal activity against Penicillium sp. at 30 ug/disk at 28 degC after 72 hrs; assay type: functional, organism-based; method in brief: as §4
Trichoderma viride [17] = assay: Antifungal activity against Trichoderma viride at 28 degC after 72 hrs; assay type: functional; method in brief: as §5
Penicillium sp. [18] = assay: Antifungal activity against Penicillium sp. at 28 degC after 72 hrs; assay type: functional; method in brief: as §5

Row | Compound | MIC (Bacillus subtilis [1]) | MIC (Escherichia coli [3]) | MIC (Staphylococcus aureus [5]) | MIC (Salmonella typhimurium [7]) | diameter of the inhibition zone (DIZ) (Candida albicans [9]) | MIC (Candida albicans [9]; Candida albicans, IOA-109) | diameter of the inhibition zone (DIZ) (Bacillus subtilis [1]) | diameter of the inhibition zone (DIZ) (Helminthosporium [12]) | MIC (Helminthosporium [12]; Helminthosporium, 72 h) | diameter of the inhibition zone (DIZ) (Aspergillus niger [13]) | MIC (Aspergillus niger [13]; Aspergillus niger, 72 h) | diameter of the inhibition zone (DIZ) (Escherichia coli [3]) | diameter of the inhibition zone (DIZ) (Staphylococcus aureus [5]) | diameter of the inhibition zone (DIZ) (Salmonella typhimurium [7]) | diameter of the inhibition zone (DIZ) (Trichoderma viride [17]) | MIC (Trichoderma viride [17]; Trichoderma viride, 72 h) | diameter of the inhibition zone (DIZ) (Penicillium sp. [18]) | MIC (Penicillium sp. [18]; Penicillium sp., 72 h) | also measured
1 | O=C(N[C@H](CO)[C@H](O)c1ccc([N+](=O)[O-])cc1)C(Cl)Cl [CHLORAMPHENICOL] | 6 µg/mL (≈ 18.6 µM) | 12.5 µg/mL (≈ 38.7 µM) | 12.5 µg/mL (≈ 38.7 µM) | 6 µg/mL (≈ 18.6 µM) |  |  |  |  |  |  |  |  |  |  |  |  |  |  | zone of inhibition at 30 µg/disc (Escherichia coli [2]): 25 mm; zone of inhibition at 30 µg/disc (Bacillus subtilis [4]): 24 mm; zone of inhibition at 30 µg/disc (Staphylococcus aureus [6]): 26 mm; zone of inhibition at 30 µg/disc (Salmonella typhimurium [8]): 20 mm
2 | NYSTATIN |  |  |  |  |  |  |  |  |  |  |  |  |  |  |  |  |  |  | MIC (Candida albicans [9]): 6 µg/mL; inhibition zone (IZ) (Trichoderma viride [10]): 15 mm; inhibition zone (IZ) (Aspergillus niger [11]): 18 mm; MIC (Helminthosporium [12]): 12.5 µg/mL; MIC (Aspergillus niger [13]): 12.5 µg/mL; inhibition zone (IZ) (Helminthosporium [14]): 18 mm; inhibition zone (IZ) (Candida albicans [15]): 20 mm; inhibition zone (IZ) (Penicillium sp. [16]): 20 mm; MIC (Trichoderma viride [17]): 6 µg/mL; MIC (Penicillium sp. [18]): 6 µg/mL
3 | C=CCCCCCCCCc1nc2cc([N+](=O)[O-])ccc2[nH]1 | 37.5 µg/mL (≈ 124 µM) | 75 µg/mL (≈ 249 µM) | 150 µg/mL (≈ 498 µM) | 37.5 µg/mL (≈ 124 µM) | 18 mm | 37.5 µg/mL (≈ 124 µM) | 19 mm | 10 mm | 75 µg/mL (≈ 249 µM) | 15 mm | 37.5 µg/mL (≈ 124 µM) | 20 mm | 22 mm | 12 mm | 8 mm | 37.5 µg/mL (≈ 124 µM) | 18 mm | 37.5 µg/mL (≈ 124 µM) | 
4 | CCCCC/C=C\CC[C@H](O)CCCCCCCc1nc2ccccc2[nH]1 | 75 µg/mL (≈ 202 µM) | 150 µg/mL (≈ 405 µM) | 150 µg/mL (≈ 405 µM) | 75 µg/mL (≈ 202 µM) | 18 mm | 75 µg/mL (≈ 202 µM) | 19 mm | 11 mm | 150 µg/mL (≈ 405 µM) | 14 mm | 150 µg/mL (≈ 405 µM) | 17 mm | 19 mm | 12 mm | 8 mm | 75 µg/mL (≈ 202 µM) | 17 mm | 75 µg/mL (≈ 202 µM) | 
5 | CCCCC/C=C\CC[C@H](O)CCCCCCCc1nc2c([nH]1)CCCC2 | 75 µg/mL (≈ 200 µM) | 150 µg/mL (≈ 400 µM) | 75 µg/mL (≈ 200 µM) | 75 µg/mL (≈ 200 µM) | 19 mm | 75 µg/mL (≈ 200 µM) | 23 mm | 11 mm | 150 µg/mL (≈ 400 µM) | 12 mm | 37.5 µg/mL (≈ 100 µM) | 16 mm | 16 mm | 13 mm | 8 mm | 37.5 µg/mL (≈ 100 µM) | 17 mm | 75 µg/mL (≈ 200 µM) | 
